Screening data as filed in PubChem.
Shown are actives, neighbours in structure and some others; about 2.9% of the full set was active somewhere.
EBNA-1 inhibitor – EBNA-1 DNA-binding inhibitors, primary screen, biochemical, fluorescence polarization; 0.34% of 300,000 active; AID 1950, 2009; inhibition, % at 14.8 µM; in the data active = inhibition above about 28%
PfM18AAP inh – PfM18AAP inhibitors, malaria aminopeptidase, primary screen, biochemical, QFRET, recombinant enzyme | M18 aspartyl aminopeptidase (Plasmodium falciparum 3D7) | H-Glu-NHMec fluorogenic cleavage | inhibition, % at 7.35 µM | 1.2% of 290,000 active | AID 1822, 2009;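 active = inhibition above the campaign mean inhibition over all tested compounds plus 3 SD, cut at about 28% in these data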;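 also: 0% = plate median of test compound wells and 100% = 2 mM ZnCl2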
ZTA DNA inh – blocks Epstein-Barr virus ZTA, an EBNA-1 counter-screen. P03206. ZTA-DNA binding, fluorescence polarization. inhibition, % at 11 µM. 0.15% of 320,000 active. AID 2234; in the data active = inhibition above about 33%
PfGluPho inh – PfG6PD enzyme inhibitors, primary screen, biochemical, fluorescence intensity, uHTS. 0.78% of 350,000 active. inhibition, % at 20 µM. glucose-6-phosphate dehydrogenase-6-phosphogluconolactonase (Plasmodium falciparum 3D7). PfGluPho enzyme, NADPH resazurin-diaphorase fluorescence;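 active = inhibition reaching at least a set limit at 20 µM in the primary screen, cut at about 59% in these data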;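 also: 0% = DMSO wells with substrate and 100% = DMSO wells lacking glucose-6-phosphate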
Apaf-1 inh – inhibitors of human Apaf-1 apoptosome, primary screen, biochemical, DEVD-Rh110 fluorescence, uHTS. reconstituted apoptosome caspase-3 activity. inhibition, % at 20 µM. 0.71% of 330,000 active. AID 489030, 2010; active = inhibition of at least 40% at 20 µM;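 also: plate controls were DMSO wells for no effect and DEVD-CHO caspase inhibitor wells for full effect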
Target sequence (O14727 whole entry, looked up): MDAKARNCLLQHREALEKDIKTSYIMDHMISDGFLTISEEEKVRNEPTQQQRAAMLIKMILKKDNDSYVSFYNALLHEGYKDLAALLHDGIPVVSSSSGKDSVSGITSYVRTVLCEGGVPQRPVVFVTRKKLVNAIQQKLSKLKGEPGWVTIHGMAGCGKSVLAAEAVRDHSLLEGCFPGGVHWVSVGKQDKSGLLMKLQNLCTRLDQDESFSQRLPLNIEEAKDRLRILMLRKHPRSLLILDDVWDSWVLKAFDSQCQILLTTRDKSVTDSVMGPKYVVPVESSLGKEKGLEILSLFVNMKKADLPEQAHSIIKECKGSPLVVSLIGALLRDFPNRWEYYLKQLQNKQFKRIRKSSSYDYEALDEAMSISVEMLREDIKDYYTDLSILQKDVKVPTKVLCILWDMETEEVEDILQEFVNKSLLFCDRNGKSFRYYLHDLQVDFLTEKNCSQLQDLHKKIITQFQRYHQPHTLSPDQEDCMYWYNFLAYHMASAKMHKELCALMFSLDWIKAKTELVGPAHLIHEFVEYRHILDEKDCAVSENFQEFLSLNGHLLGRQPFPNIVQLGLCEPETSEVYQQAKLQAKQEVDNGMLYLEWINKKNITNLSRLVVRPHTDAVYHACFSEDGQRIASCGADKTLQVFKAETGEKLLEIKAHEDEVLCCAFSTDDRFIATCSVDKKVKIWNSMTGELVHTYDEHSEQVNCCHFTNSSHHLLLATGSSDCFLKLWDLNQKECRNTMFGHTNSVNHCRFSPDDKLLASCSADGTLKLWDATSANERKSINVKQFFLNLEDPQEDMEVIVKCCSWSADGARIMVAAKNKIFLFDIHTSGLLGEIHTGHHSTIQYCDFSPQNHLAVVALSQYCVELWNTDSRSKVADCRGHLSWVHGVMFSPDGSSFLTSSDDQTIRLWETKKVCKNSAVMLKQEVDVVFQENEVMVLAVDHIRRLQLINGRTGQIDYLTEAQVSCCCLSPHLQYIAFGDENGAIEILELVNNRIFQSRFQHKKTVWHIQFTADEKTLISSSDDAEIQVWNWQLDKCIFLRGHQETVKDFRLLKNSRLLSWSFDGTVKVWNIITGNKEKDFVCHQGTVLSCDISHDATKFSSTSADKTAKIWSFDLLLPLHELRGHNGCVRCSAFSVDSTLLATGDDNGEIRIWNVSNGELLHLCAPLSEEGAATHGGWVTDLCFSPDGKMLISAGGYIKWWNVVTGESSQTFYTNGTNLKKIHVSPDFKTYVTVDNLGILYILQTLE
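System: reconstituted apoptosome with Apaf-1, cytochrome c, caspase-9, procaspase-3, dATP; Signal: Rh110 fluorescence intensity; Schedule: 30 min compound preincubation, 50 min activation, room temperature; Reagent: cytochrome c trigger plus (Z-DEVD)2-Rh110 caspase-3 substrate.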
UBC13 polyUb – UBC13 polyubiquitin chain formation inhibitors, primary screen, biochemical, TR-FRET, uHTS. Ubiquitin-conjugating enzyme E2 N (Homo sapiens), P61088. AID 485273, 2010. 0.47% of 330,000 active. inhibition, % at 20 µM; in the data active = inhibition above about 45%, passing the limit was not always enough; inconclusive = no clear call, values can overlap the other calls
Apaf-1 inh conf – Apaf-1 inhibitors, single-dose retest, confirmation, biochemical, fluorescence, DEVD-Rh110, 20 µM | 25% of 1,800 active | inhibition, % at 20 µM | reconstituted apoptosome, caspase-3 DEVD-Rh110 fluorescence | shares compounds with Apaf-1 inh | AID 504614, 2011;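 active = mean inhibition of at least 40% at 20 µM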;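 also: plate controls were DMSO wells for no effect and DEVD-CHO caspase inhibitor control wells for full effect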
Rh110 quench – Rh110 fluorescence interference by putative Apaf-1 inhibitors, confirmation, artefact control for Apaf-1 inhibitor project, biochemical, 20 µM | shares compounds with Apaf-1 inh | quenched caspase reaction | activation (fluorescence interference), % at 20 µM | 1,800 tested, under 10 active | AID 504615, 2011;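 active = signal rise of 40% or more at 20 µM, treated as a fluorescence artifact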
Fluor interf inh – fluorescence interference of Apaf-1 inhibitor hits, dose response, artefact control for Apaf-1 inhibitor project; shares compounds with Apaf-1 inh; fluorescence interference counterscreen, Apaf-1 assay format; IC50, µM; 460 tested, under 10 active; AID 588538, 2011; call rule not given here
Numbers without * were called inactive; ? = inconclusive; / = no result given; ! = repeats disagree.

SMILES	EBNA-1 inhibitor	PfM18AAP inh	ZTA DNA inh	PfGluPho inh	Apaf-1 inh	UBC13 polyUb	Apaf-1 inh conf	Rh110 quench	others
CN(C)c1oc(-c2ccco2)nc1C#N	5.3	5.0	1.3	-12.3	3.0	-2.6	/	/
CCCCC(=O)c1ccc(O)cc1	2.0	-10.1	17.6	9.1	-22.1	5.3	/	/
CCN(c1ccccc1)S(=O)(=O)c1ccc(OC)c(NC(=O)Cn2cnc3c2c(=O)n(C)c(=O)n3C)c1	11.0	1.0	5.5	-3.3	-2.8	2.6	/	/
Cc1cc(N2CCCC2)ccc1NC(=O)COc1ccccc1	/	/	/	40.9	52.2*	2.5	18.7	-1.5
COc1ccc2[nH]c(=O)c(CNc3ccccc3OC)cc2c1	2.4	8.6	9.3	69.2*	50.9*	-29.0	42.8*	4.6	Fluor interf inh=>100
CC(C)(C)c1ccc(-c2nn(CCC#N)cc2/C=N/O)cc1	-0.8	0.5	1.8	-0.7	49.9*	5.3	39.2	6.8
CC(=O)c1ccc(OC(=O)COc2ccccc2Cl)cc1	-11.3	2.9	-10.3	7.9	6.2	5.5	/	/
Cc1ccc(S(=O)(=O)N(C)C)cc1NC(=O)c1ccccc1SCC(=O)N1CCCC1	/	/	-3.6	-0.4	41.5*	28.3	36.0	9.2
O=[N+]([O-])c1cc(F)c2cccnc2c1O	-14.7	15.8	-2.6	32.9	64.2*	-99.2	29.3	8.3
O=C(NC1CC1)C1=C[C@H](c2ccc(C(F)(F)F)cc2)C[C@H](OCCCCO)O1	2.2	/	-16.9	-0.8	50.3*	-1.7	3.6	9.0
CCOc1cc(/C=C/c2nc3cc(C)c(C)cc3s2)ccc1OCC(=O)N1CCOCC1	-1.7	-10.0	16.0	13.2	45.4*	16.0	16.7	-15.0
CC(=O)c1cccc(NC(=O)COc2cc(C)on2)c1	/	/	2.4	2.8	-2.5	-4.4	/	/
COc1ccc(N2CCN(Cc3nc4scc(-c5ccccc5)c4c(=O)[nH]3)CC2)cc1	6.4	-6.3	4.4	10.5	44.2*	4.2	-0.4	6.2
CCCCn1c(NC(C)=O)c(C#N)c2nc3ccccc3nc21	3.5	11.3	-10.3	54.5	84.5*	-1.0	26.1	3.0
O=C(NCCC(=O)N1CCN(c2cccc(Cl)c2)CC1)c1ccc(Br)cc1	/	/	-20.9	-12.5	43.9*	26.9	35.5	13.3
CC(=O)Nc1ccc(S(=O)(=O)Nc2ncccn2)cc1	1.6	0.6	-14.5	4.6	-16.9	-0.3	/	/
CCOc1ccc(CNC(=O)c2cc3oc4ccccc4c3n2C)cc1	4.7	-3.6	-5.7	-2.5	6.7	17.1	/	/
Cc1cc(N2CCN(C)CC2)nc2ccc(NC(=S)N3CCCCC3)cc12	/	11.1	/	19.6	/	/	/	/
CC(=O)c1ccc2c(c1)c(C#N)c1ccccc1[n+]2[O-]	/	9.4	/	-9.2	73.9*	-89.8	42.3*	2.2	Fluor interf inh=>100
Cc1cc(NC(=O)CCCn2nc([N+](=O)[O-])c(Br)c2C)no1	-3.2	-6.7	4.1	4.1	40.5*	4.2	1.9	-1.6
COc1ccc(-c2cc(-c3ccccc3)c(C#N)c(S(C)(=O)=O)n2)cc1	3.1	2.8	9.3	6.0	31.2	38.0	/	/
Oc1cccc(/C=N/Nc2cc(N3CCCC3)nc(N3CCCC3)n2)c1	7.6	1.4	8.2	41.7	96.9*	5.6	98.5*	11.0	Fluor interf inh=>100
CN1CCN(S(=O)(=O)c2cccc(C(=O)Nc3ccccc3N3CCCCC3)c2)CC1	-8.1	/	-7.8	12.3	22.2	7.5	/	/
O=C(CN1C(=O)c2ccccc2C1=O)NC1CCS(=O)(=O)C1 (stereo unspecified)	/	/	/	-2.2	/	/	/	/
O=C(O)c1cccc(NS(=O)(=O)c2ccc3nnn(O)c3c2)c1	-3.4	-0.5	-2.0	-35.6	3.5	-6.6	/	/
SMILES	EBNA-1 inhibitor	PfM18AAP inh	ZTA DNA inh	PfGluPho inh	Apaf-1 inh	UBC13 polyUb	Apaf-1 inh conf	Rh110 quench	others
CC(=O)Nc1ccc(NC(=O)CSc2nnc(N)n2-c2ccccc2)cc1	/	/	/	-4.3	/	/	/	/
COc1ccc(NC(=O)Cc2ccc(C)c(C)c2)cc1Cl	-1.6	-9.7	-10.4	7.8	4.8	-8.4	/	/
COc1cc(C(=O)N2CCN(c3cccc(C)c3C)CC2)ccc1OCC(=O)N1CCOCC1	/	/	-6.7	-11.2	50.8*	25.2	39.2	5.7
C[C@@H](C(=O)NC1CCN(Cc2ccccc2)CC1)N1C(=O)N2CCc3c([nH]c4ccccc34)[C@@]2(C)C1=O	-1.5	2.9	-12.4	-1.8	2.0	22.6	/	/
COc1ccc(C(CNC(=O)C(C)Oc2ccc(Br)cc2)N2CCCC2)cc1 (stereo unspecified)	1.4	/	-6.7	8.5	-0.3	1.1	/	/
Cc1cc(C(=O)COc2cccc3cccnc23)c(C)n1C	-5.6	5.7	15.2	20.9	53.4*	-24.7	15.8	12.6
CCN(CC)CCN(C(=O)c1ccc(C(=O)c2ccccc2)cc1)c1nc2ccc(OC)cc2s1	4.4	-0.3	-2.7	20.1	44.5*	11.9	14.9	-5.2
CCCc1ccc(C(C)NC(=S)NC2CCCCC2)cc1 (stereo unspecified)	/	0.1	/	-4.8	10.9	5.8	/	/
CCC(CO)Oc1cc(NCc2cccnc2)c2ncn(C(C)C)c2c1 (stereo unspecified)	/	/	/	17.1	62.5*	-9.6	24.6	-0.6
CCOC(=O)c1ccc(-n2[nH]c(-c3ccccc3)cc2=O)cc1	9.8	-12.2	5.3	-19.9	42.6*	-18.6	24.7	0.8
CN(CCO)c1nc(N)c2c(N)nc3c(c2c1C#N)CC(=O)N3C1CCCC1	0.3	-11.5	4.6	/	98.3*	-47.7	21.4	-0.6
COC(=O)CCC(=O)OC1(C)C(=O)C=C2C=C(C3CC3)N(CC3CC3)C=C2C1=O (stereo unspecified)	4.1	/	1.8	53.4	56.8*	-56.9	36.6	2.6
COc1ccc(N2CCN(C(=O)c3ccc(COc4ccc5c(C)cc(=O)oc5c4)cc3)CC2)cc1	11.8	-1.1	-13.3	-2.9	57.7*	-6.7	16.7	4.7
O=c1c2ccccc2oc2ccc(-c3ccc4cc[nH]c4c3)cc12	/	/	/	4.7	10.2	10.4	/	/
Cc1c(C(=O)N(C)CCOc2ccccc2)oc2c(Cl)cccc12	/	/	-10.8	29.9	44.6*	17.4	38.3	12.2
